Reference: ChEMBL document CHEMBL1135762, “Chiral N,N-disubstituted trifluoro-3-amino-2-propanols are potent inhibitors of cholesteryl ester transfer protein” (J Med Chem, 2002)

Experiments:
[1] = biological target: T1, Cholesteryl ester transfer protein (Homo sapiens, UniProt P11597); assay: Concentration required for 50% inhibition of cholesteryl ester transfer protein in presence of buffer.
T1 sequence (P11597 whole entry): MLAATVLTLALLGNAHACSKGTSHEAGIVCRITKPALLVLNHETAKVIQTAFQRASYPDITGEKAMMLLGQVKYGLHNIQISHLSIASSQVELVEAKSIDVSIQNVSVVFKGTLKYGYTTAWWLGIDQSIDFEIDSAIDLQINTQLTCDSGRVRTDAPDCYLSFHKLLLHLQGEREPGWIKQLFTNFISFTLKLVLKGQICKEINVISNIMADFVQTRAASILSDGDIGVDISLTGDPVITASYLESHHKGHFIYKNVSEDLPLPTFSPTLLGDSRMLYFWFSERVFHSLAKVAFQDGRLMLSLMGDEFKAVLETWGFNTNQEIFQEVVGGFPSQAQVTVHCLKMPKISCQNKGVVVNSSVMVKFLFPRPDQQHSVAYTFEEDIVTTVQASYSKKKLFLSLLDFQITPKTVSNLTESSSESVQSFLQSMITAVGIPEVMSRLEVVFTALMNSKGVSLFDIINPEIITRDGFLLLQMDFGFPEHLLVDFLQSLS

[2] = biological target: T1, Cholesteryl ester transfer protein; assay: Inhibition of cholesteryl ester transfer protein in presence of human serum
How it was run: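 CETP-mediated transfer of [³H]CE from HDL donor particles, measured with human serum supplying LDL, VLDL and human CETP.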

Mus musculus [3] = assay: Oral dosing of qd for 5 days at 30 mg/kg had percent increase of HDLc in hCEPT transgenic mice; assay type: functional
How it was run: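 C57bl mice transgenic for human CETP (plasma hCETP 2–20 µg/mL), fed cholesterol- and fat-supplemented chow for at least 2 weeks. Dosed orally at 30 mg/kg once daily for 5 days. Serum then analysed by size exclusion chromatography on two Superose 6 columns for relative VLDLc, LDLc and HDLc.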

[4] = Bioavailability in mice was reported; assay type: ADME, organism-based; conditions: mouse, in vivo
Mus musculus [5] = assay: Inhibition of CETP-mediated transfer ex vivo after 30 min in hCEPT transgenic mice by a single dose at 30 mg/kg; assay type: functional; conditions: 0.5 h
How it was run: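 C57Bl/6 mice homozygous for the human CETP gene, fed high-fat chow for at least 2 weeks. Single 30 mg/kg iv bolus in 10% ethanol/90% PEG; controls got vehicle. 0.05 mL [³H]CE-HDL (human HDL) was given into the tail vein. After 30 min, EDTA blood was taken and plasma obtained at 4 °C. Gel filtration gave the [³H]CE proportion in VLDL, LDL and HDL, compared with controls.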

[6] = biological target: T2, Cholesteryl ester transfer protein (Homo sapiens) (UniProt P11597); conditions: Cricetulus griseus; 30 mg/kg
T2 sequence (whole entry): T1 sequence (P11597 whole entry)

[7] = biological target: T2, Cholesteryl ester transfer protein (Homo sapiens); conditions: Cricetulus griseus; 33 mg/kg

| SMILES | IC50 [1] [µM] | further results |
| --- | --- | --- |
| Cc1ccc(CN(CC(O)C(F)(F)F)c2cccc(F)c2)cc1 (stereo not given) | 65 | – |
| COc1cccc(CN(CC(O)C(F)(F)F)c2cccc(Oc3ccccc3)c2)c1 (stereo not given) | 15 | IC50 [2]: > 200 µM |
| OC(CN(Cc1cccc(OC(F)(F)F)c1)c1cccc(Oc2ccccc2)c1)c1ccccc1 (stereo not given) | > 50 | – |
| C=CC(O)CN(Cc1cccc(OC(F)(F)F)c1)c1cccc(Oc2ccccc2)c1 (stereo not given) | > 50 | – |
| CC(C)(O)c1cccc(CN(CC(O)C(F)(F)F)c2cccc(Oc3ccccc3)c2)c1 (stereo not given) | 7.8 | – |
| OC(CN(Cc1cccc(OC(F)(F)C(F)F)c1)c1cccc(Oc2ccccc2)c1)C(F)(F)F (stereo not given) | – | Increase (Mus musculus [3]): 20%; bioavailability [4]: < 10%; inhibition in vivo at 30 mg/kg (Mus musculus [5]): 50%; inhibition [6]: 30% |
| CC(C)(C)Oc1cccc(CN(CC(O)C(F)(F)F)c2cccc(Oc3ccccc3)c2)c1 (stereo not given) | 0.66 | IC50 [2]: 29 µM |
| OC(Cc1ccccc1)CN(Cc1cccc(OC(F)(F)F)c1)c1cccc(Oc2ccccc2)c1 (stereo not given) | > 50 | – |
| Cc1ccccc1CN(CC(O)C(F)(F)F)c1cccc(F)c1 (stereo not given) | > 100 | – |
| OC(COc1cccc(CN(CC(O)C(F)(F)F)c2cccc(Oc3ccccc3)c2)c1)C(F)(F)F (stereo not given) | 1.3 | IC50 [2]: 62 µM |
| Cc1ccc(N(Cc2cccc(C(F)(F)F)c2)CC(O)C(F)(F)F)cc1 (stereo not given) | > 100 | – |
| OC(CN(Cc1cccc(C(F)(F)F)c1)c1cccc(Cl)c1)C(F)(F)F (stereo not given) | 12 | – |
| O[C@H](CN(Cc1cccc(OC(F)(F)C(F)F)c1)c1cccc(Oc2ccccc2)c1)C(F)(F)F | – | inhibition [7]: 30% |
| COC(=O)c1cccc(CN(CC(O)C(F)(F)F)c2cccc(Oc3ccccc3)c2)c1 (stereo not given) | 16 | – |
| OC(CN(Cc1cccc(C(F)(F)F)c1)c1cccc(F)c1)C(F)(F)F (stereo not given) | 37 | – |
| Cc1ccccc1N(Cc1cccc(C(F)(F)F)c1)CC(O)C(F)(F)F (stereo not given) | > 100 | – |
| OC(CN(Cc1cccc(Oc2cccc(C(F)(F)F)c2)c1)c1cccc(F)c1)C(F)(F)F (stereo not given) | > 100 | – |
| OC(CN(Cc1cccc(C2CCCC2)c1)c1cccc(Oc2ccccc2)c1)C(F)(F)F (stereo not given) | 0.3 | – |
| OC(CN(Cc1cccc(OC(F)(F)C(F)F)c1)c1cccc(F)c1)C(F)(F)F (stereo not given) | 4.5 | – |
